Reference: ChEMBL document CHEMBL1148641, “Design and synthesis of novel sulfonamide-containing bradykinin hB2 receptor antagonists. 1. Synthesis and SAR of alpha,alpha-dimethylglycine sulfonamides” (J Med Chem, 2006)
pKi: −log10 of the molar value.

How the values were obtained:
B2 bradykinin receptor [1] = molecular target: T1, B2 bradykinin receptor (Homo sapiens, UniProt P30411); assay: Displacement of [3H]BK from human B2 receptor transfected in CHO cells; assay type: cell-based
T1 sequence (P30411 whole entry): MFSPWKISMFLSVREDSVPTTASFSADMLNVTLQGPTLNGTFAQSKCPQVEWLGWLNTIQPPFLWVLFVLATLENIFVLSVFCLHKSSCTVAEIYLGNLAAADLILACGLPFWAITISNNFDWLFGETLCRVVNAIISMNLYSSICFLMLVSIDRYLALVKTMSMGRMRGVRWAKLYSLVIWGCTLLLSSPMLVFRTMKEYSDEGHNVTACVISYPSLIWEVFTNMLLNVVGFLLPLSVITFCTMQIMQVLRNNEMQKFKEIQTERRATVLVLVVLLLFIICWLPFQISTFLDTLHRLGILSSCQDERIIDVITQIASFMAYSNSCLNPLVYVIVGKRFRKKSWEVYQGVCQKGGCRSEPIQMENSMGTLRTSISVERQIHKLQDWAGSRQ
How it was run: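 Membranes from stably transfected CHO cells (100-150 µg/mL) incubated 60 min at room temperature with [³H]BK at 0.1-0.2 nM in TES buffer pH 7.4 with 1,10-phenanthroline, bacitracin and BSA, 1% DMSO final. Competitor 1 pM-10 µM; nonspecific binding with 1 µM BK. Filtration, scintillation counting; IC50 converted to pKi by Cheng-Prusoff.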

B2 bradykinin receptor [2] = molecular target: T1, B2 bradykinin receptor; assay: Activity at human B2 receptor transfected in CHO cells assessed as ability to antagonize BK-induced inositol-phosphate accumulation; assay type: functional, cell-based; settings: read-out: pA2 (converted)
How it was run: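 Stably transfected CHO cells (1.8 × 10⁵/well) grown overnight at 37 °C, then labeled 24 h with [³H]myo-inositol (1 µCi/well). Antagonist preincubation 20 min at a nanomolar concentration, then BK 1 × 10^-11 to 1 × 10^-5 M for 40 min at 37 °C in LiCl-containing buffer, pH 7.4. IP1 radioactivity by liquid scintillation; pA₂ from EC50 concentration-ratios of sigmoidal fits.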

Cavia porcellus [3] = assay: Inhibition of BK-induced bronchoconstriction in guinea pig intratracheally administered at 300 nmol/kg for 210 min; assay type: functional; settings: inhaled or nasal, 3.5 h
How it was run: (§1)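 Anesthetized guinea pigs given compound intratracheally at 300 nmol/kg. BK-induced bronchoconstriction and BK-induced hypotension followed over time after dosing.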

Cavia porcellus [4] = assay: Reduction in hypotensive effect in guinea pig intratracheally administered at 300 nmol/kg for 60 min; assay type: functional; design: scale not given: the % may be the effect or the level left; how it was run: as §1

Compound	pKi (B2 bradykinin receptor [1])	Kb (B2 bradykinin receptor [2]) [nM]	further results
Cc1ccc2cccc(OCc3c(Cl)ccc(S(=O)(=O)NC(C)(C)C(=O)NCCCN=C(N)N)c3Cl)c2n1	7.40		
Cc1ccc2cccc(OCc3c(Cl)ccc(S(=O)(=O)NC(C)(C)C(=O)NCc4ccccc4)c3Cl)c2n1	< 5.00		
Cc1ccc2cccc(OCc3c(Cl)ccc(S(=O)(=O)NC(C)(C)C(=O)NCCN)c3Cl)c2n1	7.00		
Cc1cc(C)c2cccc(OCc3c(Cl)ccc(S(=O)(=O)NC(C)(C)C(=O)N4CCN(C(=O)C[C@@H](N)CCCN(C)C)CC4)c3Cl)c2n1	9.20	2.51	
CC(=O)N[C@@H](CCCCN(C)C)C(=O)N1CCN(C(=O)C(C)(C)NS(=O)(=O)c2ccc(Cl)c(COc3cccc4ccc(C)nc34)c2Cl)CC1	8.00	20	
Cc1ccc2cccc(OCc3c(Cl)ccc(S(=O)(=O)NC(C)(C)C(=O)N4CCN(CCN=C(N)N)CC4)c3Cl)c2n1	8.00	39.8	
Cc1ccc2cccc(OCc3c(Cl)ccc(S(=O)(=O)NC(C)(C)C(=O)NCCCc4ccccc4)c3Cl)c2n1	< 5.00		
Cc1cc(C)c2cccc(OCc3c(Cl)ccc(S(=O)(=O)NC(C)(C)C(=O)N4CCN(C(=O)[C@@H](N)CCCN(C)C)CC4)c3Cl)c2n1	9.40	0.794	inhibition in vivo at 0.3 µmol/kg (Cavia porcellus [3]): 80%; Activity (Cavia porcellus [4]): 30%
Cc1ccc2cccc(OCc3c(Cl)ccc(S(=O)(=O)NC(C)(C)C(=O)N4CCN(C(=O)[C@@H](N)CCCCN(C)C)CC4)c3Cl)c2n1	8.70	11.2	
Cc1ccc2cccc(OCc3c(Cl)ccc(S(=O)(=O)NC(C)(C)C(=O)NCCCNCc4ccc(Cl)cc4)c3Cl)c2n1	6.10		
Cc1ccc2cccc(OCc3c(Cl)ccc(S(=O)(=O)NC(C)(C)C(=O)N4CCN(C(=O)[C@@H](N)CCCN(C)C)CC4)c3Cl)c2n1	9.40	25.1	
Cc1ccc2cccc(OCc3c(Cl)ccc(S(=O)(=O)NC(C)(C)C(=O)NCCCNCc4ccccc4)c3Cl)c2n1	6.70		
Cc1ccc2cccc(OCc3c(Cl)ccc(S(=O)(=O)NC(C)(C)C(=O)N4CCCNCC4)c3Cl)c2n1	7.60		
Cc1ccc2cccc(OCc3c(Cl)ccc(S(=O)(=O)NC(C)(C)C(=O)NCCCNCc4c[nH]cn4)c3Cl)c2n1	6.80		
COCCNC(=O)C(C)(C)NS(=O)(=O)c1ccc(Cl)c(COc2cccc3ccc(C)nc23)c1Cl	5.10		
Cc1ccc2cccc(OCc3c(Cl)ccc(S(=O)(=O)NC(C)(C)C(=O)NCCc4ccccc4)c3Cl)c2n1	< 5.00		
Cc1ccc2cccc(OCc3c(Cl)ccc(S(=O)(=O)NC(C)(C)C(=O)NCCCNCc4ccc(N(C)C)cc4)c3Cl)c2n1	6.80		
Cc1ccc2cccc(OCc3c(Cl)ccc(S(=O)(=O)NC(C)(C)C(=O)N4CCNCC4)c3Cl)c2n1	7.60		
Cc1ccc2cccc(OCc3c(Cl)ccc(S(=O)(=O)NC(C)(C)C(=O)N4CCN(C(=N)NCCCN)CC4)c3Cl)c2n1	8.80	11	

Compound	pKi (B2 bradykinin receptor [1])	Kb (B2 bradykinin receptor [2]) [nM]	further results
Cc1ccc2cccc(OCc3c(Cl)ccc(S(=O)(=O)NC(C)(C)C(=O)N4CCN(CCCCCCN)CC4)c3Cl)c2n1	8.60	20	
Cc1cc(C)c2cccc(OCc3c(Cl)ccc(S(=O)(=O)NC(C)(C)C(=O)N4CCN(C(=O)[C@@H](N)CCCCN(C)C)CC4)c3Cl)c2n1		3.16	
Cc1ccc2cccc(OCc3c(Cl)ccc(S(=O)(=O)NC(C)(C)C(=O)NCCCNCc4ccc(C(N)=O)cc4)c3Cl)c2n1	6.90		
Cc1ccc2cccc(OCc3c(Cl)ccc(S(=O)(=O)NC(C)(C)C(=O)NCCN4CCOCC4)c3Cl)c2n1	5.60		
Cc1ccc2cccc(OCc3c(Cl)ccc(S(=O)(=O)NC(C)(C)C(=O)NCCCN(C)C)c3Cl)c2n1	6.70		
Cc1ccc2cccc(OCc3c(Cl)ccc(S(=O)(=O)NC(C)(C)C(=O)NCCCNCc4ccccn4)c3Cl)c2n1	7.40		
Cc1ccc2cccc(OCc3c(Cl)ccc(S(=O)(=O)NC(C)(C)C(=O)NCCCNCc4ccc(F)cc4)c3Cl)c2n1	6.40		
Cc1cc(C)c2cccc(OCc3c(Cl)ccc(S(=O)(=O)NC(C)(C)C(=O)N4CCN(C(=N)NCCCN)CC4)c3Cl)c2n1	9.00	2.51	
Cc1ccc2cccc(OCc3c(Cl)ccc(S(=O)(=O)NC(C)(C)C(=O)NCC4CCNCC4)c3Cl)c2n1	6.80		
Cc1ccc2cccc(OCc3c(Cl)ccc(S(=O)(=O)NC(C)(C)C(=O)N4CCCNCCC4)c3Cl)c2n1	7.00		
Cc1ccc2cccc(OCc3c(Cl)ccc(S(=O)(=O)NC(C)(C)C(=O)NCCCNC(=O)c4ccc(C(=N)N)cc4)c3Cl)c2n1	7.70		
Cc1cc(C)c2cccc(OCc3c(Cl)ccc(S(=O)(=O)NC(C)(C)C(=O)NCCCNc4ccc(C(=N)N)cc4)c3Cl)c2n1	8.10		
Cc1ccc2cccc(OCc3c(Cl)ccc(S(=O)(=O)NC(C)(C)C(=O)N4CCN(C(=O)C[C@@H](N)CCCCN(C)C)CC4)c3Cl)c2n1	9.20	39.8	
Cc1ccc2cccc(OCc3c(Cl)ccc(S(=O)(=O)NC(C)(C)C(=O)NCCCN)c3Cl)c2n1	6.80		
Cc1ccc2cccc(OCc3c(Cl)ccc(S(=O)(=O)NC(C)(C)C(=O)N4CCN(C(=N)NCCCCCCN)CC4)c3Cl)c2n1	9.00	7.94	
Cc1cc(C)c2cccc(OCc3c(Cl)ccc(S(=O)(=O)NC(C)(C)C(=O)N4CCN(C(=O)C[C@@H](N)CCCCN(C)C)CC4)c3Cl)c2n1	9.30	2.51	
COc1ccc(CNCCCNC(=O)C(C)(C)NS(=O)(=O)c2ccc(Cl)c(COc3cccc4ccc(C)nc34)c2Cl)cc1	6.70		
Cc1ccc2cccc(OCc3c(Cl)ccc(S(=O)(=O)NC(C)(C)C(=O)NCCCNCc4ccoc4)c3Cl)c2n1	6.50		
Cc1ccc2cccc(OCc3c(Cl)ccc(S(=O)(=O)NC(C)(C)C(=O)N4CCN(C(=O)C[C@@H](N)CCCCN=C(N)N)CC4)c3Cl)c2n1	8.90	7.94	

Compound	pKi (B2 bradykinin receptor [1])	Kb (B2 bradykinin receptor [2]) [nM]	further results
Cc1ccc2cccc(OCc3c(Cl)ccc(S(=O)(=O)NC(C)(C)C(=O)NCCN=C(N)N)c3Cl)c2n1	7.70		
Cc1ccc2cccc(OCc3c(Cl)ccc(S(=O)(=O)NC(C)(C)C(=O)NCCCCN)c3Cl)c2n1	6.70		
Cc1ccc2cccc(OCc3c(Cl)ccc(S(=O)(=O)NC(C)(C)C(=O)N4CCN(C(=N)N)CC4)c3Cl)c2n1	8.40	39.8	
Cc1ccc2cccc(OCc3c(Cl)ccc(S(=O)(=O)NC(C)(C)C(=O)NC4CCNCC4)c3Cl)c2n1	7.10		
Cc1ccc2cccc(OCc3c(Cl)ccc(S(=O)(=O)NC(C)(C)C(=O)N4CCN(CCCCCCN=C(N)N)CC4)c3Cl)c2n1	8.80	7.94	
Cc1ccc2cccc(OCc3c(Cl)ccc(S(=O)(=O)NC(C)(C)C(=O)NCCCNCc4ccc(O)cc4)c3Cl)c2n1	7.10		
Cc1ccc2cccc(OCc3c(Cl)ccc(S(=O)(=O)NC(C)(C)C(=O)N4CCN(C(=O)C[C@@H](N)CCCN(C)C)CC4)c3Cl)c2n1	9.10	39.8	
Cc1ccc2cccc(OCc3c(Cl)ccc(S(=O)(=O)NC(C)(C)C(=O)NCCCN4CCOCC4)c3Cl)c2n1	6.20		
Cc1ccc2cccc(OCc3c(Cl)ccc(S(=O)(=O)NC(C)(C)C(=O)Nc4ccccc4)c3Cl)c2n1	5.10		
Cc1ccc2cccc(OCc3c(Cl)ccc(S(=O)(=O)NC(C)(C)C(=O)N=C(N)N)c3Cl)c2n1	7.20		
COCCCNC(=O)C(C)(C)NS(=O)(=O)c1ccc(Cl)c(COc2cccc3ccc(C)nc23)c1Cl	6.40		
Cc1ccc2cccc(OCc3c(Cl)ccc(S(=O)(=O)NC(C)(C)C(=O)NCCCN4CCN(C)CC4)c3Cl)c2n1	6.60		
Cc1ccc(CNCCCNC(=O)C(C)(C)NS(=O)(=O)c2ccc(Cl)c(COc3cccc4ccc(C)nc34)c2Cl)cc1	6.70		
Cc1cc(C)c2cccc(OCc3c(Cl)ccc(S(=O)(=O)NC(C)(C)C(=O)NCCCN)c3Cl)c2n1	7.60		
Cc1ccc2cccc(OCc3c(Cl)ccc(S(=O)(=O)NC(C)(C)C(=O)N4CCN(C(=O)CN5CCNCC5)CC4)c3Cl)c2n1	8.40	25.1	
Cc1ccc2cccc(OCc3c(Cl)ccc(S(=O)(=O)NC(C)(C)C(=O)NCCN4CCCCC4)c3Cl)c2n1	6.50		
Cc1cc(C)c2cccc(OCc3c(Cl)ccc(S(=O)(=O)N4CCC[C@@H]4C(=O)NCCCNC(=O)c4ccc(C(=N)N)cc4)c3Cl)c2n1	9.10		
Cc1ccc2cccc(OCc3c(Cl)ccc(S(=O)(=O)NC(C)(C)C(=O)NCCCNCc4ccc(S(C)(=O)=O)cc4)c3Cl)c2n1	7.10		
